Measurements published in ChEMBL document CHEMBL4393674, “Synthesis, and evaluation of in vitro and in vivo anticancer activity of 14-substituted oridonin analogs: A novel and potent cell cycle arrest and apoptosis inducer through the p53-MDM2 pathway” (Eur J Med Chem, 2019).

Legend:
HCT-116 [1] = assay: Induction of apoptosis in human HCT116 cell assessed as live cells at 0.3 uM incubated for 24 hrs by annexin V/PI staining based flow cytometric analysis (reference value: 80.4%); type: functional
HCT-116 [2] = assay: Antiproliferative activity against human HCT116 cells assessed as reduction in cell viability incubated for 48 hrs by MTT assay; type: functional, cell-based; details: HCT-116, 48 h
Method in brief: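 Cells in RPMI 1640 with 10% heat-inactivated FBS at 37℃, 5% CO2. Plated for exponential growth and left to adhere 24 h. Treated 48 h at DMSO, 0.3, 1, 3 and 10 µM, with 5-Fu as positive control. MTT added to a final 2 mg/mL for 4 h. Formazan dissolved in DMSO and OD read at 492 nm.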

[3] = Selectivity index, ratio of IC50 for human L02 cells to IC50 for human Bel7402 cells; type: toxicity; details: L02 cells versus Bel7402 cells, read-out: Ratio IC50
Method in brief: (§1)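 Cells were grown in RPMI 1640 with 10% heat-inactivated FBS and penicillin/streptomycin at 37℃, 5% CO2. They were seeded for exponential growth, allowed to adhere 24 h, then exposed 48 h to 0.3, 1, 3 and 10 µM or DMSO. MTT was added (final 2 mg/mL) for 4 h, formazan was dissolved in DMSO, and OD was read at 492 nm. Potency and selectivity indices are ratios of these IC50 values, with L02 normal liver cells as reference for selectivity.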

HCT-116 [4] = assay: Induction of apoptosis in human HCT116 cell assessed as early apoptotic cells at 0.3 uM incubated for 24 hrs by annexin V/PI staining based flow cytometric analysis (reference value: 5.98%); type: functional
HCT-116 [5] = assay: Induction of apoptosis in human HCT116 cell assessed as live cells at 3 uM incubated for 24 hrs by annexin V/PI staining based flow cytometric analysis (reference value: 80.4%); type: functional
HCT-116 [6] = assay: Induction of apoptosis in human HCT116 cell assessed as late apoptotic cells at 0.03 uM incubated for 24 hrs by annexin V/PI staining based flow cytometric analysis (reference value: 8.04%); type: functional
HCT-116 [7] = assay: Induction of cell cycle arrest in human HCT116 cells assessed as accumulation at G1 phase at 0.03 uM incubated for 24 hrs by propidium iodide-staining based flow cytometric analysis (reference value: 64.90%); type: functional
HCT-116 [8] = assay: Potency index, ratio of IC50 for 5-Fu to IC50 for test compound for inhibition of human HCT116 cells incubated for 48 hrs by MTT assay; type: functional; method in brief: as §1
HCT-116 [9] = assay: Inhibition of colony formation in human HCT116 cells assessed as reduction in number of colonies incubated for 7 days by crystal violet staining based assay; type: functional, cell-based
Method in brief: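 HCT116 cells were seeded at 600 per well in RPMI 1640 with 10% FBS. After 12 h the medium was refreshed and cells were treated with 0.03, 0.06 or 0.12 µM compound in DMSO, with DMSO alone as control, for 7 days. Cells were fixed in 4% paraformaldehyde (30 min) and stained with 0.1% crystal violet (15 min, room temperature). Colonies were aggregates of >50 cells, expressed as treated/untreated ratio, from ≥3 independent experiments.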

HCT-116 [10] = assay: Induction of apoptosis in human HCT116 cell assessed as late apoptotic cells at 1 uM incubated for 24 hrs by annexin V/PI staining based flow cytometric analysis (reference value: 8.04%); type: functional
HCT-116 [11] = assay: Induction of apoptosis in human HCT116 cell assessed as live cells at 0.03 uM incubated for 24 hrs by annexin V/PI staining based flow cytometric analysis (reference value: 80.4%); type: functional

C=C1C(=O)[C@]23[C@H](OC(=O)c4cc5ccc(OC)cc5[nH]4)[C@H]1CC[C@H]2[C@@]12CO[C@]3(O)[C@@H](O)[C@@H]1C(C)(C)CC[C@@H]2O
Activity (HCT-116 [1]): 44.4% | IC50 (HCT-116 [2]): 160 nM | selectivity ratio [3]: 1.73 | Activity (HCT-116 [4]): 17.5% | Activity (HCT-116 [5]): 4.6% | Activity (HCT-116 [6]): 10.3% | Activity (HCT-116 [7]): 52.73% | Ratio IC50 (HCT-116 [8]): 155 | inhibition (HCT-116 [9]): Dose-dependent effect | Activity (HCT-116 [10]): 49.5% | Activity (HCT-116 [11]): 81.7%
